# High-throughput results (PubChem BioAssay)
# Most compounds without a hit are left out; they make up all but 4.8% or so of the library.
# T cruzi inh = blocks replication of Trypanosoma cruzi; T. cruzi beta-gal in NIH3T3, luminescence, 90 h; inhibition, % (concentration not given with the values); hit rate 1.4% among 300,000; AID 1885;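 active = mean inhibition across valid replicates above about 55%, limit read from the data; inconclusive = mean below that limit but half or more replicates reach it; inactive = mean below it, under half of replicates reach it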;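 also: signal also drops with host cell toxicity which is not excluded here; 0% = plate median of DMSO wells and 100% = zero luminescence signal; higher percent means less beta-gal luminescence so fewer parasites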
#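 Test system: β-gal T. cruzi (Tulahuen C4) inside NIH/3T3 cells / Quantity: 5,000 cells/well / Measured by: luminescence from GalScreen with 0.05% NP40, read after 60 min / Medium: DMEM plus 2% FBS / Measure: parasite load inhibition, % / Reagent: Tulahuen C4 trypomastigotes, 5000/well / Schedule: co-culture of at least 90 h after 3 h attachment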
# SUMO Mot1 rescue = blocks SUMOylation pathway, rescuing yeast Mot1-301 growth; S. cerevisiae Mot1-301 growth rescue, ATP luminescence, 38.5C; percent above DMSO median, 100 means doubled; growth rescue, % at 18.8 µM; hit rate 1% among 320,000;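 active = every valid replicate shows activation above 250% relative to neutral control wells; inactive = the rest, any valid replicate at or below 250%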;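 also: OY570 slx delta 5 strain wells were the positive control but not used for scaling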
# CSC inhib = cancer stem cell inhibition; cancer stem cell-like cells viability, luminescence; inhibition, % at 7.5 µM; hit rate 1.1% among 300,000; AID 2717; in the data active = inhibition above about 75%; inconclusive = no clear call, values can overlap the other calls; tested in HMLE shEcad cells
# Efflux pump inh = antifungal efflux pump inhibition, Nile Red retention; hit rate 0.44% among 330,000; S. cerevisiae Candida pump triplex; AID 485275; inhibition, % at 10 µM;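 active = plate passing quality check with inhibition over a set limit, or well fluorescence over plate mean plus 4 SD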;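 also: Nile Red retained in pooled yeast measured as flow cytometry median fluorescence; 0% = buffer negative control and 100% = Enniatin B positive control; higher means more Nile Red kept so more efflux inhibition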
# Beta apoptosis = beta cell apoptosis inhibition; hit rate 0.8% among 300,000; INS-1E cytokine-induced death, ATP luminescence, 48 h; percent of positive-control rescue, neutral wells zero; protection from apoptosis, % (test concentration not listed);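 active = Every replicate reaches about 75%, or at least half do and their mean reaches it too, limit read from the data; inconclusive = At least half of replicates reach the limit but their mean does not; inactive = Under half of replicates reach the limit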;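 also: 0% = cytokine-treated negative control wells and 100% = positive control rescue; higher means more ATP so stronger rescue from cytokine killing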
# WT yeast gro inh = growth inhibition of WT yeast, mitochondrial fusion screen; inhibition, % at 10 µM; mitochondrial fusion phenotypic screen, WT strain; hit rate 2.1% among 190,000; AID 1362; in the data active = inhibition above about 58%; tested in S. cerevisiae
# * marks the source's active call; other numbers are inactive results; u = inconclusive; x = no result given.
SMILES,T cruzi inh,SUMO Mot1 rescue,CSC inhib,Efflux pump inh,Beta apoptosis,WT yeast gro inh
CC(/C=C/c1ccccc1)=N/NC(=O)CNC(=O)c1ccccc1F,20.0,-10.4,-6.5,0.4,0.7,-0.6
CCCCOc1ccc(C(=O)Nc2ccc3c(c2)OCO3)cc1,2.2,-1.9,92.6*,0.1,0.7,-2.7
O=C(Nc1ccccc1)c1ccc(-c2ccc(Br)cc2)o1,22.0,-18.0,u,-0.1,3.8,73.6*
CC(NC(=O)COC(=O)c1cc(NS(=O)(=O)c2ccc(Cl)c([N+](=O)[O-])c2)ccc1O)C1CC2CCC1C2 (stereo not given),-0.4,-14.0,108.1*,0.0,-1.1,-5.6
Cc1cc(N2CCN(c3ccccc3)CC2)nc(-c2ccccc2O)n1,-7.0,8.0,28.1,-0.1,1.2,26.0
O=C(Oc1ccc2ccccc2c1Br)N1CCCCCC1,21.1,-9.0,-17.2,0.0,8.7,70.5*
Cc1cc(N2CCN(C)CC2)ccc1NC(=O)c1ccc(-c2ccc(Cl)cc2)o1,58.5*,4.0,u,-0.1,53.0,x
CC1CN(c2ccc(S(=O)(=O)N3CCCC3)cn2)CC(C)O1 (stereo not given),-5.7,x,-23.5,-0.1,-5.0,x
Cn1c(CNc2nc3ccccc3n2CCN2CCCCC2)nc2ccccc21,18.8,1.3,-5.6,0.1,3.4,6.5
CC1CCCC(NC(=S)NC(=O)c2ccco2)C1C (stereo not given),x,-5.1,-5.0,0.0,-1.0,x
O=C(NC(NNc1ccc([N+](=O)[O-])cc1)(C(F)(F)F)C(F)(F)F)c1ccc(Cl)cc1,0.9,172.5,33.7,-0.2,-2.8,78.4*
O=C(NC(=S)NC(CO)Cc1ccccc1)c1ccc(F)cc1 (stereo not given),-14.2,7.9,-15.3,0.0,-2.2,x
C=CCn1c(SCC(=O)c2[nH]c(C)c(C(=O)OCC)c2C)nc2scc(-c3ccc(OC)c(OC)c3)c2c1=O,20.5,5.8,93.0*,-0.1,94.9*,-18.7
Cc1cc(NCCCCO)n2c(nc3ccccc32)c1C#N,4.0,-14.8,-6.9,0.1,9.3,24.0
c1ccc(Nc2nc(N3CCCCC3)nc(N3CCCCC3)n2)cc1,38.3,-4.6,-7.7,0.1,13.4,52.0
O=C(Nc1ccc(NS(=O)(=O)c2ccccc2)cc1)c1ccc(Cl)cc1,19.6,4.5,18.4,0.0,-2.1,x
CC(C)NS(=O)(=O)c1ccc(NC(=O)C2CC3C=CC2C3)cc1 (stereo not given),15.6,-9.3,-4.5,0.1,-4.8,75.1*
O=C(CNC(=O)c1ccccc1Br)N/N=C/c1cc(Br)ccc1O,45.6,33.5,31.5,-0.2,42.8,-2.6
Fc1ccc(CNC(=S)NC2CCCCCC2)cc1,1.0,-7.6,-9.8,-0.1,1.4,70.8*
CCc1ccc(NC(=O)COC(=O)c2nc3nc(C)cc(C)n3n2)cc1,x,27.0,-22.3,0.1,-4.7,x
CC/C(=C\C1CCCCC1)C(NP(=O)(c1ccccc1)c1ccccc1)c1ccccc1 (stereo not given),43.9,94.0,126.3*,x,6.5,78.8*
Oc1c(Cl)cc(Cl)cc1C=Nc1ccc2c(c1)OCCO2,-5.3,-18.4,-6.8,-0.1,-2.8,-2.4
COc1ccc(NC(=O)CN2C(=O)COc3ccc(S(=O)(=O)N4CCOCC4)cc32)cc1Cl,-0.6,-9.2,-14.9,0.0,-4.7,x
CCNC(=O)NC(=O)C(C)OC(=O)C1CCN(S(=O)(=O)c2ccccc2C(=O)OC)CC1 (stereo not given),-0.9,17.9,9.3,-0.1,-5.5,11.3
Fc1ccccc1-c1nc(NCc2ccccc2)c2ccccc2n1,17.0,-11.3,11.7,0.2,11.0,x
SMILES,T cruzi inh,SUMO Mot1 rescue,CSC inhib,Efflux pump inh,Beta apoptosis,WT yeast gro inh
COc1ccc(NS(=O)(=O)c2cccc(NC(=O)c3cnccn3)c2)cc1Br,68.2*,0.8,-3.7,-0.1,x,13.6
COc1cccc(Nc2c3c(nc4c(-c5ccccc5)c(C)nn24)CCC3)c1,47.3,x,8.0,-0.1,39.8,67.2*
CC(C)(C)NC(=S)NC(=O)C12CC3CCC(CC(C3)C1)C2,28.8,14.8,x,0.0,8.9,70.2*
CC1=C(C)/C(=N/OC(=O)c2cccc([N+](=O)[O-])c2)C=CC1=O,-26.7,100.6,18.9,-0.1,-72.7,-15.4
COc1ccc(N2CCN(C(=O)C(Cc3ccccc3)n3cccc3)CC2)cc1 (stereo not given),-8.6,-9.5,0.7,0.1,9.1,18.2
Cc1sc(NC(=O)Cc2ccc3c(c2)OCO3)nc1-c1ccc2c(c1)CCN2C(=O)c1ccccc1F,56.1*,4.0,8.8,1.2,15.3,26.3
CCOC(=O)N(C)OC(=O)Nc1ccc(Cl)c(Cl)c1,9.9,5.6,6.0,-0.2,0.5,62.0*
O=C(CN1C(=O)COc2ccccc21)NCc1ccc(C(=O)O)cc1,3.9,18.3,0.4,0.0,-5.5,6.4
CCOc1ccccc1C(=O)N[C@H](C(=O)Nc1nc2c(s1)CCCC2)C(C)C,68.5*,-17.4,47.6,0.1,-0.7,39.8
CCCOc1cccc(C2C(C(=O)c3cccs3)=C(O)C(=O)N2Cc2cccnc2)c1 (stereo not given),-6.4,1.2,-0.6,0.0,-8.3,x
O=C(Nc1nc(-c2cccnc2)cs1)c1cccc([N+](=O)[O-])c1,6.7,-6.6,2.6,-0.1,4.5,3.3
O=S(=O)(NCc1ccncc1)c1ccc(Br)s1,18.1,-0.3,4.9,0.1,115.9*,-1.9
O=S(=O)(NCC1CCCO1)c1ccc(-c2ccc(S(=O)(=O)NCC3CCCO3)cc2)cc1 (stereo not given),41.3,8.4,3.4,0.0,96.3*,-7.0
O=C(Nc1nc(-c2ccccc2)cs1)c1cccc([N+](=O)[O-])c1,54.6*,14.1,18.6,-0.2,4.6,-0.9
O=S(=O)(c1cccc(F)c1)N1CCc2sccc2C1c1ccc(OC(F)(F)F)cc1 (stereo not given),42.9,-3.8,45.5,0.0,1.2,x
Cn1nnnc1Sc1ncnc2scc(-c3cccs3)c12,x,-4.6,56.6,0.0,-83.7,x
O=C(O)CN1C(=O)/C(=C\c2cccc(OC(=O)c3ccco3)c2)SC1=S,-13.0,416.8*,4.8,0.3,-1.8,x
CC(C)=CCOc1ccc([C@@H]2COc3c(ccc4c3C=CC(C)(C)O4)C2)c(O)c1,32.4,-11.7,101.7*,-0.1,42.3,x
CCC(=O)N1N=C(c2cccs2)CC1c1ccc(OC)cc1 (stereo not given),3.2,14.1,-8.1,0.0,-9.4,x
CC(C)Cc1nnc(NC(=O)c2ccc3c(c2)OCCO3)s1,x,2.5,x,0.2,-1.7,x
CCC(C)NC(=O)C1CCC(CNS(=O)(=O)c2cccc3nsnc23)CC1 (stereo not given),1.0,-0.8,11.4,0.1,-1.2,x
CN(C)C(=O)C1C2NC(=S)N(c3cccc(Cl)c3)C1(C)Oc1ccc(Cl)cc12 (stereo not given),-9.3,18.9,5.9,0.2,-1.9,-9.6
CCOC(=O)C1CCN(c2ccc([N+](=O)[O-])cc2)CC1,-18.1,26.8,-17.2,0.2,0.2,-26.4
